Active and inactive are the calls of the source. No cut-off for these calls is given here.
Legend:
NCI-H460 [1] = test: Induction of apoptosis in human NCI-H460 cells expressing CTR5 gene assessed as necrotic cells at 4 uM measured after 72 hrs by Annexin V-Cy5/propidium iodide staining-based flow cytometry (reference value: 0.9%); type: functional
NCI-H460 [2] = test: Decrease in mTOR level in human NCI-H460 cells expressing CTR5 gene at 3 to 5.5 uM measured after 24 hrs by Western blot analysis; type: functional, cell-based
Procedure, shortened: (§1)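 Cells were seeded at 3×10^5 (H460) or 4.2×10^5 (H322) per dish and treated 24h later with DMSO or a concentration series for 24h. Lysed in cold RIPA with phosphatase and protease inhibitors, then sonicated. 30 μg protein run on Bis-Tris gels and transferred to nitrocellulose or PVDF. Detection used infrared secondary antibodies on an Odyssey imager. Signal normalized to β-actin or GAPDH and to DMSO control; three independent experiments.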

[3] = Cytotoxicity against human NCI-H322 cells assessed as reduction in cell viability measured after 72 hrs by CellTiter-Blue cell viability assay; type: functional, cell-based; conditions: Homo sapiens, NCI-H322, 72 h; read-out: IC50
Procedure, shortened: (§2)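 Monolayer cultures in RPMI-1640 with 10% FBS at 37°C, seeded at 850 (H460 CTR5), 660 (H460 LKB1+/+) or 1780 (H322) cells/well so that the end point reaches 70–80% confluence. Treated 72h; vehicle 0.15% DMSO. CellTiter-Blue added until colour change (50–60, 80–90 or 100–120 min respectively), fluorescence read at 590 nm. IC50 by nonlinear regression; three independent experiments.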

NCI-H460 [4] = test: Induction of apoptosis in human NCI-H460 cells expressing CTR5 gene assessed as viable cells at 4 uM measured after 72 hrs in presence of autophagy inhibitor chloroquine by Annexin V-Cy5/propidium iodide staining-based flow cytometry (reference value: 94.6%); type: functional; conditions: NCI-H460, 72 h, read-out: Activity
NCI-H460 [5] = test: Induction of apoptosis in human NCI-H460 cells expressing CTR5 gene assessed as necrotic cells at 20 uM measured after 72 hrs by Annexin V-Cy5/propidium iodide staining-based flow cytometry (reference value: 0.9%); type: functional
NCI-H460 [6] = test: Induction of apoptosis in human NCI-H460 cells expressing CTR5 gene assessed as necrotic cells at 5 uM measured after 72 hrs by Annexin V-Cy5/propidium iodide staining-based flow cytometry (reference value: 2.1%); type: functional
NCI-H460 [7] = test: Induction of autophagy in human NCI-H460 cells expressing CTR5 gene assessed as acidic vesicular organelle formation at 4 uM measured after 72 hrs by acridine orange dye based flow cytometry (reference value: 91.2%); type: functional
NCI-H460 [8] = test: Induction of apoptosis in human NCI-H460 cells expressing CTR5 gene assessed as viable cells at 4 uM measured after 72 hrs by Annexin V-Cy5/propidium iodide staining-based flow cytometry (reference value: 94.6%); type: functional; conditions: NCI-H460, 72 h, read-out: Activity
NCI-H460 [9] = test: Induction of apoptosis in human NCI-H460 cells expressing CTR5 gene assessed as late apoptotic cells at 4 uM measured after 72 hrs in presence of autophagy inhibitor chloroquine by Annexin V-Cy5/propidium iodide staining-based flow cytometry (reference value: 2.7%); type: functional
NCI-H460 [10] = test: Induction of apoptosis in human NCI-H460 cells expressing CTR5 gene assessed as necrotic cells at 4 uM measured after 72 hrs in presence of autophagy inhibitor chloroquine by Annexin V-Cy5/propidium iodide staining-based flow cytometry (reference value: 0.9%); type: functional
[11] = Cytotoxicity against human LKB1-positive NCI-H460 cells assessed as reduction in cell viability measured after 72 hrs by CellTiter-Blue cell viability assay; type: functional, cell-based; conditions: Homo sapiens, NCI-H460, 72 h; read-out: IC50; procedure, shortened: as §2
[12] = molecular target: Serine/threonine-protein kinase mTOR (Homo sapiens) (UniProt P42345); test: Inhibition of mTOR in human NCI-H460 cells expressing CTR5 gene assessed as decrease in S6 phosphorylation at S235/236 site by reverse-phase protein array method relative to control; type: cell-based
[13] = Cytotoxicity against human NCI-H322 spheroids assessed as reduction in cell viability measured after 96 hrs by CellTiter-Glo luminescence viability assay; type: functional; conditions: NCI-H322, 96 h
Procedure, shortened: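 Spheroids grown in round-bottom ultralow-attachment wells, 495 (H460 CTR5) or 650 (H322) cells/well. Drug exposure 96h with DMSO vehicle. CellTiter-Glo added, shaken 20 min, left 10 min, then luminescence read. IC50 by nonlinear regression; three independent experiments.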

[14] = Downregulation of p62 level in human NCI-H322 cells at 3 to 5.5 uM measured after 24 hrs by Western blot analysis; type: functional, cell-based; procedure, shortened: as §1
NCI-H460 [15] = test: Induction of apoptosis in human NCI-H460 cells expressing CTR5 gene assessed as late apoptotic cells at 5 uM measured after 72 hrs by Annexin V-Cy5/propidium iodide staining-based flow cytometry (reference value: 3.2%); type: functional
NCI-H460 [16] = test: Induction of apoptosis in human NCI-H460 cells expressing CTR5 gene assessed as late apoptotic cells at 4 uM measured after 72 hrs by Annexin V-Cy5/propidium iodide staining-based flow cytometry (reference value: 2.7%); type: functional
NCI-H322 [17] = test: Induction of apoptosis in human NCI-H322 cells assessed as increase in cleaved caspase7 level at 3 to 5.5 uM measured after 24 hrs by Western blot analysis; type: functional, cell-based; procedure, shortened: as §1
NCI-H460 [18] = test: Induction of apoptosis in human NCI-H460 cells expressing CTR5 gene assessed as increase in cleavage of procaspase8 at 3 to 4.5 uM measured after 24 hrs by Western blot analysis; type: functional, cell-based; procedure, shortened: as §1
NCI-H322 [19] = test: Induction of apoptosis in human NCI-H322 cells assessed as increase in cleaved PARP level at 3 to 5.5 uM measured after 24 hrs by Western blot analysis; type: functional, cell-based; procedure, shortened: as §1
NCI-H460 [20] = test: Induction of apoptosis in human NCI-H460 cells expressing CTR5 gene assessed as viable cells at 5 uM measured after 72 hrs by Annexin V-Cy5/propidium iodide staining-based flow cytometry (reference value: 93%); type: functional; conditions: NCI-H460, 72 h, read-out: Activity
NCI-H460 [21] = test: Induction of apoptosis in human NCI-H460 cells expressing CTR5 gene assessed as early apoptotic cells at 20 uM measured after 72 hrs by Annexin V-Cy5/propidium iodide staining-based flow cytometry (reference value: 1.8%); type: functional
NCI-H460 [22] = test: Induction of apoptosis in human NCI-H460 cells expressing CTR5 gene assessed as early apoptotic cells at 5 uM measured after 72 hrs by Annexin V-Cy5/propidium iodide staining-based flow cytometry (reference value: 1.7%); type: functional
[23] = Cytotoxicity against human NCI-H460 cells expressing CTR5 gene assessed as reduction in cell viability measured after 72 hrs by CellTiter-Blue cell viability assay; type: functional, cell-based; conditions: Homo sapiens, NCI-H460, 72 h; read-out: IC50; procedure, shortened: as §2
NCI-H460 [24] = test: Induction of apoptosis in human NCI-H460 cells expressing CTR5 gene assessed as decrease in procaspase3 level at 4.5 uM measured after 24 hrs by Western blot analysis; type: functional; set-up: scale not given: the % may be the effect or the level left; procedure, shortened: as §1
NCI-H460 [25] = test: Induction of apoptosis in human NCI-H460 cells expressing CTR5 gene assessed as downregulation of Bcl2 expression at 3 to 5.5 uM measured after 24 hrs by Western blot analysis; type: functional, cell-based; procedure, shortened: as §1
NCI-H460 [26] = test: Induction of apoptosis in human NCI-H460 cells expressing CTR5 gene assessed as early apoptotic cells at 4 uM measured after 72 hrs by Annexin V-Cy5/propidium iodide staining-based flow cytometry (reference value: 1.8%); type: functional

C=C(C)[C@@H]1CC[C@]2(C)[C@H](C[C@@H](F)C34OC(=O)[C@@]5(CC[C@@H](C)[C@H](C)[C@@H]35)CC[C@]42C)[C@@]1(C)CCC(=O)NCCC
Activity (NCI-H460 [1]): 3.6%
Activity (NCI-H460 [2]): Active
IC50 [3]: 3.3 µM
viability at 4 µM (NCI-H460 [4]): 77.4%
Activity (NCI-H460 [5]): 0.9%
Activity (NCI-H460 [6]): 5%
Activity (NCI-H460 [7]): 66.7%
viability at 4 µM (NCI-H460 [8]): 77.4%
Activity (NCI-H460 [9]): 11.5%
Activity (NCI-H460 [10]): 3.6%
IC50 [11]: 4.4 µM
inhibition [12]: 11.7%
IC50 [13]: 10 µM
Activity [14]: Active
Activity (NCI-H460 [15]): 29.1%
Activity (NCI-H460 [16]): 11.5%
Activity (NCI-H322 [17]): Active
Activity (NCI-H460 [18]): Active
Activity (NCI-H322 [19]): Active
viability at 5 µM (NCI-H460 [20]): 51.9%
Activity (NCI-H460 [21]): 2.8%
Activity (NCI-H460 [22]): 13.4%
IC50 [23]: 2.6 µM
Activity (NCI-H460 [24]): 29%
Activity (NCI-H460 [25]): Dose-dependent effect
Activity (NCI-H460 [26]): 7.6%
